System: E. coli UTI89 capsule, orcinol OD572
Test: surface polysaccharide capsule reduction in UPEC – orcinol colorimetric, UTI89 strain, 100 µM, orthogonal assay, confirmation (AID 504733)
Conditions: at 100 µM; active compounds read low
Outline: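 Test system: Uropathogenic E. coli UTI89 or its capsule-export mutant ΔkpsM | Doses: One 100 µM compound dose | Timing: Hydrolysis step 1 h, 80 °C, pH 2 | Technique: Orcinol colour at OD 572 nm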

SMILES | capsule formation [%]
O=C(Nc1ccncc1)c1ccc2ncsc2c1 | 19.1
COc1ccc2nc(NC(=O)c3ccc(Br)s3)sc2c1 | 24.5
CCOc1ccc(-c2cc(NC(=O)c3c(F)cccc3F)c(C(=O)O)s2)cc1 | 9.04
O=C(NCc1cc([N+](=O)[O-])ccc1O)c1cccnc1Sc1ccccc1Cl | 18.6
O=C(ONc1ccc(N=NC(=O)c2ccccc2O)cc1)c1ccccc1 | 16
CC1=NN2C(=N)/C(=C\c3ccc(SCc4ccco4)o3)C(=O)N=C2S1 | 20.2
